# Source: ChEMBL document CHEMBL1177871, “Synthesis and antitumor activity of novel 2',3'-diethanethio-2',3',5'-trideoxy-5'-triazolonucleoside analogues” (Eur J Med Chem, 2010)
# How the values were obtained:
# Type in all cases: functional, cell-based
# [1] = Cytotoxicity against human LAC cells after 72 hrs by MTT assay
# How it was run: (§1)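 Incubation was 72 h at 37 °C in 95% air/5% CO₂. MTT was then added for 4 h and absorbance read at 490 nm. EC₅₀ is the concentration giving 50% growth inhibition versus untreated control; 5-fluorouridine served as reference.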
# HeLa = assay: Cytotoxicity against human HeLa cells after 72 hrs by MTT assay; how it was run: as §1
# A549 = assay: Cytotoxicity against human A549 cells after 72 hrs by MTT assay; conditions: A549, 72 h; how it was run: as §1
# HepG2 = assay: Cytotoxicity against human HepG2 cells after 72 hrs by MTT assay; conditions: HepG2, 72 h; how it was run: as §1
SMILES,EC50 [1] [µM],EC50 (HeLa) [µM],EC50 (A549) [µM],EC50 (HepG2) [µM]
CCS[C@@H]1[C@H](SCC)[C@@H](Cn2cc(-c3ccccc3C(F)(F)F)nn2)O[C@H]1n1cc(C)c(=O)[nH]c1=O,50.6,54.3,7.23,22.1
CCOC(=O)c1cn(C[C@H]2O[C@@H](n3cc(C)c(=O)[nH]c3=O)[C@H](SCC)[C@@H]2SCC)nn1,≥ 100,≥ 100,≥ 100,≥ 100
CCS[C@@H]1[C@H](SCC)[C@@H](Cn2cc(-c3ccc(C)cc3)nn2)O[C@H]1n1cc(C)c(=O)[nH]c1=O,≥ 100,77.5,12.3,21.6
CCS[C@@H]1[C@H](SCC)[C@@H](Cn2cc(-c3cccc(C)c3)nn2)O[C@H]1n1ccc(=O)[nH]c1=O,99,18.8,12.2,18.3
CCS[C@@H]1[C@H](SCC)[C@@H](Cn2cc(-c3ccc(OC)cc3)nn2)O[C@H]1n1ccc(=O)[nH]c1=O,24.3,27.7,16.8,16.2
CCS[C@@H]1[C@H](SCC)[C@@H](Cn2cc(-c3ccc(OC)cc3)nn2)O[C@H]1n1cc(C)c(=O)[nH]c1=O,25.9,66,38.8,22.8
CCS[C@@H]1[C@H](SCC)[C@@H](Cn2cc(-c3ccc(F)cc3)nn2)O[C@H]1n1cc(C)c(=O)[nH]c1=O,≥ 100,39.5,≥ 100,22.7
CCS[C@@H]1[C@H](SCC)[C@@H](Cn2cc(-c3ccccc3)nn2)O[C@H]1n1cc(C)c(=O)[nH]c1=O,–,1.89,31.7,65
CCS[C@@H]1[C@H](SCC)[C@@H](Cn2cc(-c3ccccc3)nn2)O[C@H]1n1ccc(N)nc1=O,–,33.5,64,57.1
CCS[C@@H]1[C@H](SCC)[C@@H](Cn2cc(-c3cccs3)nn2)O[C@H]1n1cc(C)c(=O)[nH]c1=O,≥ 100,54.9,37.3,≥ 100
CCS[C@@H]1[C@H](SCC)[C@@H](Cn2cc(-c3ccccc3C(F)(F)F)nn2)O[C@H]1n1ccc(=O)[nH]c1=O,81.1,32.8,19.4,30.3
CCS[C@@H]1[C@H](SCC)[C@@H](Cn2cc(-c3ccccc3)nn2)O[C@H]1n1ccc(=O)[nH]c1=O,–,6.59,3.04,8.38
CCS[C@@H]1[C@H](SCC)[C@@H](Cn2cc(-c3ccc(F)cc3)nn2)O[C@H]1n1ccc(=O)[nH]c1=O,72.4,37.4,22.9,22.6
CCS[C@@H]1[C@H](SCC)[C@@H](Cn2cc(-c3cccs3)nn2)O[C@H]1n1ccc(=O)[nH]c1=O,86.5,≥ 100,≥ 100,91.8
CCS[C@@H]1[C@H](SCC)[C@@H](Cn2cc(COC(C)=O)nn2)O[C@H]1n1ccc(=O)[nH]c1=O,≥ 100,≥ 100,≥ 100,≥ 100
CCOC(=O)c1cn(C[C@H]2O[C@@H](n3ccc(=O)[nH]c3=O)[C@H](SCC)[C@@H]2SCC)nn1,≥ 100,≥ 100,≥ 100,≥ 100
CCS[C@@H]1[C@H](SCC)[C@@H](Cn2cc(-c3ccc(C)cc3)nn2)O[C@H]1n1ccc(=O)[nH]c1=O,≥ 100,46.7,6.78,19.9
O=c1[nH]cc(F)c(=O)[nH]1 [FLUOROURACIL],43.7,79.8,100,52.4
